The record followed here is ChEMBL document CHEMBL4261600 (Eur J Med Chem, 2018).

In test [1] the test system is MOLM-14. The experiment in a line: Antiproliferative activity against human MOLM14 cells after 72 hrs by Celltiter-Glo assay. It is filed as functional. The conditions noted are these: MOLM-14, 72 h. In a few lines:
(§1)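 Cells seeded at 3000/well in 96-well plates, exposed to serially diluted compound for 72 h at 37 °C, 5% CO2. Viability read by CellTiter-Glo luminescence and normalized to DMSO control. GI50 derived from curve fit, mean of three independent measurements. Culture media: DMEM/10% FBS for adherent lines; IMDM for MV4-11 and MEC-1/2; RPMI 1640 for suspension lines and CHL.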

The test system of test [2] is Leucine-rich repeat serine/threonine-protein kinase 2 (Homo sapiens), Q5S007 [G2019S]. The test can be described thus: Binding affinity to human partial length LRRK2 G2019S mutant (H970 to E2527 residues) expressed in mammalian expression system assessed as remaining unbound target protein level at 1000 nM by Kinomescan method relative to control. In outline:
(§2)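 KINOMEscan competition-binding profiling across the panel of 468 kinases and mutants, with inhibitor tested at 1 μM. Binding is expressed as percent of control, with DMSO as the reference control.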

Test [3] concerns the target Receptor-type tyrosine-protein kinase FLT3 (Homo sapiens) (UniProt P36888). The test can be described thus: Binding affinity to wild-type human partial length autoinhibited FLT3 (H564 to Y969 residues) expressed in mammalian expression system assessed as remaining unbound target protein level at 1000 nM by Kinomescan method relative to control.
Test [4] addresses Serine/threonine-protein kinase Nek5 (Homo sapiens) (UniProt Q6P3R8). The test can be described thus: Binding affinity to wild-type human partial length NEK5 (M1 to M279 residues) expressed in bacterial expression system assessed as remaining unbound target protein level at 1000 nM by Kinomescan method relative to control.
The target of test [5] is Cyclin-dependent kinase 17 (Homo sapiens) (UniProt Q00537). The test can be described thus: Binding affinity to wild-type human full length PCTK2 (M1 to F523 residues) expressed in bacterial expression system assessed as remaining unbound target protein level at 1000 nM by Kinomescan method relative to control. In outline:
(§3)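 KINOMEscan competition binding profile across a panel of 468 kinases and mutants, with the inhibitor tested at a single concentration of 1 μM. Binding is reported as percent of control, meaning signal relative to a DMSO control.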

Test [6] deals with Leucine-rich repeat serine/threonine-protein kinase 2 (Homo sapiens) (UniProt Q5S007). The test can be described thus: Binding affinity to wild-type human partial length LRRK2 (H970 to E2527 residues) expressed in mammalian expression system assessed as remaining unbound target protein level at 1000 nM by Kinomescan method relative to control.
Test [7] concerns the target TGF-beta receptor type-2 (Homo sapiens) (UniProt P37173). The experiment in a line: Binding affinity to wild-type human partial length TGFBR2 (I218 to K567 residues) expressed in bacterial expression system assessed as remaining unbound target protein level at 1000 nM by Kinomescan method relative to control.
Test [8] concerns the target Tyrosine-protein kinase Tec (Homo sapiens) (UniProt P42680). The experiment in a line: Binding affinity to wild-type human partial length TEC (L341 to D620 residues) expressed in bacterial expression system assessed as remaining unbound target protein level at 1000 nM by Kinomescan method relative to control.
Test [9] addresses Dual specificity tyrosine-phosphorylation-regulated kinase 1B (Homo sapiens) (UniProt Q9Y463). The test can be described thus: Binding affinity to wild-type human full length DYRK1B (M1 to S629 residues) expressed in bacterial expression system assessed as remaining unbound target protein level at 1000 nM by Kinomescan method relative to control. In outline:
as §3

Test [10] deals with Serine/threonine-protein kinase B-raf (Homo sapiens) (UniProt P15056). The test can be described thus: Binding affinity to wild-type human partial length BRAF (S429 to E741 residues) expressed in mammalian expression system assessed as remaining unbound target protein level at 1000 nM by Kinomescan method relative to control. In outline: (§4)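 Profiled in a KINOMEscan binding panel with the inhibitor at a single concentration of 1 μM. Binding to each kinase was read out as percent of control, relative to a DMSO control. Strong binders were defined as those with a percent control value below 1.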

The target of test [11] is Serine/threonine-protein kinase PAK 5 (Homo sapiens) (UniProt Q9P286). The experiment in a line: Binding affinity to wild-type human partial length PAK7 (Y400 to H719 residues) expressed in bacterial expression system assessed as remaining unbound target protein level at 1000 nM by Kinomescan method relative to control.
The target in test [12] is Phosphorylase b kinase gamma catalytic chain, skeletal muscle/heart isoform (Homo sapiens) (UniProt Q16816). The test can be described thus: Binding affinity to wild-type human full length PHKG1 (M1 to Y387 residues) expressed in bacterial expression system assessed as remaining unbound target protein level at 1000 nM by Kinomescan method relative to control. In outline:
as §3

The target of test [13] is Cyclin-dependent kinase 5 (Homo sapiens) (UniProt Q00535). The test can be described thus: Binding affinity to wild-type human full length CDK5 (M1 to P292 residues) expressed in bacterial expression system assessed as remaining unbound target protein level at 1000 nM by Kinomescan method relative to control. In a few lines:
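KINOMEscan competitive binding profile at 1 μM inhibitor. Remaining target binding reported as percent of DMSO control.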

Test [14] concerns the target Serine/threonine-protein kinase PAK 6 (Homo sapiens) (UniProt Q9NQU5). The test can be described thus: Binding affinity to wild-type human partial length PAK6 (N298 to C681 residues) expressed in bacterial expression system assessed as remaining unbound target protein level at 1000 nM by Kinomescan method relative to control.
The target of test [15] is Dual specificity mitogen-activated protein kinase kinase 7 (Homo sapiens) (UniProt O14733). The experiment in a line: Binding affinity to wild-type human full length MKK7 (M1 to R419 residues) expressed in mammalian expression system assessed as remaining unbound target protein level at 1000 nM by Kinomescan method relative to control. In a few lines: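 Single-point competition binding screen across a panel of 468 kinases and mutants, with the inhibitor at 1 μM. Binding is read out as percent of a DMSO control, and targets below 1 percent control were classed as strong binders.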

Test [16] concerns Serine/threonine-protein kinase B-raf (Homo sapiens), P15056 [V600E]. The experiment in a line: Binding affinity to human partial length BRAF V600E mutant (S429 to E741 residues) expressed in mammalian expression system assessed as remaining unbound target protein level at 1000 nM by Kinomescan method relative to control. In a few lines:
as §2

Test [17] deals with Mast/stem cell growth factor receptor Kit (Homo sapiens), P10721 [D816H]. The experiment in a line: Binding affinity to human partial length KIT D816H mutant (I571 to D952 residues) expressed in mammalian expression system assessed as remaining unbound target protein level at 1000 nM by Kinomescan method relative to control. In outline:
as §2

The target in test [18] is BMP-2-inducible protein kinase (Homo sapiens) (UniProt Q9NSY1). The test can be described thus: Binding affinity to wild-type human partial length BIKE (S34 to N329 residues) expressed in bacterial expression system assessed as remaining unbound target protein level at 1000 nM by Kinomescan method relative to control. In outline: as §4
Sequence of BMP-2-inducible protein kinase (Homo sapiens) (Q9NSY1 whole entry, looked up, the tested form may be a part): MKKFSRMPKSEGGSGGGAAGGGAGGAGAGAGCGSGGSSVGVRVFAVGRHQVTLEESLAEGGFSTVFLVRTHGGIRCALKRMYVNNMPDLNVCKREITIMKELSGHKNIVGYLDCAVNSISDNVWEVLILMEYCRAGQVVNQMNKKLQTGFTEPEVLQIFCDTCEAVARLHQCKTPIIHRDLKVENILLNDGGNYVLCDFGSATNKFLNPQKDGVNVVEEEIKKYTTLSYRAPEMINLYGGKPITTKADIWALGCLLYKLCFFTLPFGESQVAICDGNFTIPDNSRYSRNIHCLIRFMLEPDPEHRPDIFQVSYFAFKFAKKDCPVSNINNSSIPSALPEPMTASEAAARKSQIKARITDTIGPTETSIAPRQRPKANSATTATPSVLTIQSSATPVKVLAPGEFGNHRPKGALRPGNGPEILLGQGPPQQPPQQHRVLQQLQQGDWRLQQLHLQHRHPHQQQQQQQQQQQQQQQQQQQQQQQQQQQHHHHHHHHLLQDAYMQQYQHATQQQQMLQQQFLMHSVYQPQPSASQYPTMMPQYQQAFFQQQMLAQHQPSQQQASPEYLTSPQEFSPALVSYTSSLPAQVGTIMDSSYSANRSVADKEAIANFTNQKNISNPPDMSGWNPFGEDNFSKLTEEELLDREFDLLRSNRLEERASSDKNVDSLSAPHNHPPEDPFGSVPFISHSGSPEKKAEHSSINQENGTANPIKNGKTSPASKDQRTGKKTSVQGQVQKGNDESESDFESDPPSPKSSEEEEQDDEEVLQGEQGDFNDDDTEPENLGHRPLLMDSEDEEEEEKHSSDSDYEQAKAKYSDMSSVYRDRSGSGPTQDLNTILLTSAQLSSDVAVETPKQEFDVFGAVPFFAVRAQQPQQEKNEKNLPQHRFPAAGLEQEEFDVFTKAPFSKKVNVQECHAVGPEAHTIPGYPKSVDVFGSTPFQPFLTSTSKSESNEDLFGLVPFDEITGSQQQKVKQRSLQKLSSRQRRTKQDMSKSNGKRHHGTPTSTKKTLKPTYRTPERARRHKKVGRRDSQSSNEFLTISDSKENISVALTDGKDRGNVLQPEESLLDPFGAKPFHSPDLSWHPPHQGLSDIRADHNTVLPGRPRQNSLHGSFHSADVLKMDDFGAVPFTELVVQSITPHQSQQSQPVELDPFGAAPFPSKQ
Test [19] relates to U-937. The experiment in a line: Antiproliferative activity against human U937 cells after 72 hrs by Celltiter-Glo assay. To be noted: U-937, 72 h. The format is functional. In outline: as §1
Test [20] concerns the target Calcium/calmodulin-dependent protein kinase type II subunit gamma (Homo sapiens) (UniProt Q13555). The test can be described thus: Binding affinity to wild-type human partial length CAMK2G (R9 to A303 residues) expressed in bacterial expression system assessed as remaining unbound target protein level at 1000 nM by Kinomescan method relative to control. In outline: as §3

Sequence of Mast/stem cell growth factor receptor Kit (Homo sapiens), P10721 [D816H] (P10721 whole entry D816H, the tested form may be a part): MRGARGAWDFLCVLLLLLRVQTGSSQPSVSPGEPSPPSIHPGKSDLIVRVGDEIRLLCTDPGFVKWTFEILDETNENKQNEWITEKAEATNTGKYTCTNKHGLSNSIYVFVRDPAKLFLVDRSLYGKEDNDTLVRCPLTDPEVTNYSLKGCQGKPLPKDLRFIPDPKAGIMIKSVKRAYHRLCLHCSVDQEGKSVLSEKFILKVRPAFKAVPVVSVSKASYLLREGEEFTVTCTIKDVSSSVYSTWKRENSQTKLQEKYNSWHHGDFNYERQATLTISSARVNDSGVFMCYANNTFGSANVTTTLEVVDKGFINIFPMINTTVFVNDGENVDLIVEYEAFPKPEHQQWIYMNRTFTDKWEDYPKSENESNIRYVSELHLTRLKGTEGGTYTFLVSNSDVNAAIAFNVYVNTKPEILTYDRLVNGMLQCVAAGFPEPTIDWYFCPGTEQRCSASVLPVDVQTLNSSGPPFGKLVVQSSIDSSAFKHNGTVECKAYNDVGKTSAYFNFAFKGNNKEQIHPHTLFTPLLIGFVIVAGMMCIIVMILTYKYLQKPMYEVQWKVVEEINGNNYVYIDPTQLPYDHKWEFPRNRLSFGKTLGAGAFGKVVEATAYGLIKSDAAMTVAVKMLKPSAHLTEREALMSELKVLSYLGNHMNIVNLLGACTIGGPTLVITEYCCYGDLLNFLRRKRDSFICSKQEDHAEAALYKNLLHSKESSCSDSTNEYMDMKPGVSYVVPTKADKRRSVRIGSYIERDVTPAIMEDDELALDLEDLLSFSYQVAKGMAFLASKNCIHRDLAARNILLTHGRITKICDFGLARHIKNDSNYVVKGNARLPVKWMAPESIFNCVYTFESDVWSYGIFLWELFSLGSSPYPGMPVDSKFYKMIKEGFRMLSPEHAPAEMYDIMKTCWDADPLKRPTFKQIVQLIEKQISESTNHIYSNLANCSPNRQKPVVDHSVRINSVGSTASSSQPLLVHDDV
Sequence of Calcium/calmodulin-dependent protein kinase type II subunit gamma (Homo sapiens) (Q13555 whole entry, the tested form may be a part): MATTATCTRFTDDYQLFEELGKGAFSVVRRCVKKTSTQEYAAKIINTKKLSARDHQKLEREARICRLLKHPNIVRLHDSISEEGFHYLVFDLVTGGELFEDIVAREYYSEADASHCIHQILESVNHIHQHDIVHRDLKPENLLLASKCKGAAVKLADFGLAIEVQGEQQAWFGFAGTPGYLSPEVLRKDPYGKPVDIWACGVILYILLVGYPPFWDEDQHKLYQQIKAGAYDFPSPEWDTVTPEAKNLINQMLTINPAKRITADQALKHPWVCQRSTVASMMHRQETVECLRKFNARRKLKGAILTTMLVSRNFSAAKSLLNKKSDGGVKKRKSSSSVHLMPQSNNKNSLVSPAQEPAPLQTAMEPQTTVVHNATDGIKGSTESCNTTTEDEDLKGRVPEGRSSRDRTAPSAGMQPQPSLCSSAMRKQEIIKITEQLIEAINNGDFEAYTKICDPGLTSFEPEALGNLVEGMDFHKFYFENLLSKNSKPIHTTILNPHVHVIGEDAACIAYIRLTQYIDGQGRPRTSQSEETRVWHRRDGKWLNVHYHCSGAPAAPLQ
Sequence of Serine/threonine-protein kinase Nek5 (Homo sapiens) (Q6P3R8 whole entry, the tested form may be a part): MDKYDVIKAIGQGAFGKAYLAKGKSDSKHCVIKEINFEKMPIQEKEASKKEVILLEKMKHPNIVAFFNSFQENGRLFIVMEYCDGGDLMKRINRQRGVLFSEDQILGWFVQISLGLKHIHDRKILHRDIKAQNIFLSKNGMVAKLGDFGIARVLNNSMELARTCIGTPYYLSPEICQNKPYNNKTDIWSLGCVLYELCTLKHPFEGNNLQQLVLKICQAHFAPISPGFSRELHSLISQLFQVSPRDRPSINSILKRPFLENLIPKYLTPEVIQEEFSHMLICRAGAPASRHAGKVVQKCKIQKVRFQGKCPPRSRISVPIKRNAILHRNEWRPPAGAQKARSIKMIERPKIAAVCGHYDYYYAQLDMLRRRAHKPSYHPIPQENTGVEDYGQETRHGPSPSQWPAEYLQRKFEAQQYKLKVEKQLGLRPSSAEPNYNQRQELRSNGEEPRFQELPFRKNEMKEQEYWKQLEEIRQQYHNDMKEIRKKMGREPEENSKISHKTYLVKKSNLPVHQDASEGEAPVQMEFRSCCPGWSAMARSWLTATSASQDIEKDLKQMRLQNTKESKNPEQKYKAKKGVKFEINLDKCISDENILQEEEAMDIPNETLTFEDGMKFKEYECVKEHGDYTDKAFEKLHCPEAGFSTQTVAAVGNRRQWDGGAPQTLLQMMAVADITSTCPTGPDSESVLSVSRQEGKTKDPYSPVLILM
Sequence of Receptor-type tyrosine-protein kinase FLT3 (Homo sapiens) (P36888 whole entry, the tested form may be a part): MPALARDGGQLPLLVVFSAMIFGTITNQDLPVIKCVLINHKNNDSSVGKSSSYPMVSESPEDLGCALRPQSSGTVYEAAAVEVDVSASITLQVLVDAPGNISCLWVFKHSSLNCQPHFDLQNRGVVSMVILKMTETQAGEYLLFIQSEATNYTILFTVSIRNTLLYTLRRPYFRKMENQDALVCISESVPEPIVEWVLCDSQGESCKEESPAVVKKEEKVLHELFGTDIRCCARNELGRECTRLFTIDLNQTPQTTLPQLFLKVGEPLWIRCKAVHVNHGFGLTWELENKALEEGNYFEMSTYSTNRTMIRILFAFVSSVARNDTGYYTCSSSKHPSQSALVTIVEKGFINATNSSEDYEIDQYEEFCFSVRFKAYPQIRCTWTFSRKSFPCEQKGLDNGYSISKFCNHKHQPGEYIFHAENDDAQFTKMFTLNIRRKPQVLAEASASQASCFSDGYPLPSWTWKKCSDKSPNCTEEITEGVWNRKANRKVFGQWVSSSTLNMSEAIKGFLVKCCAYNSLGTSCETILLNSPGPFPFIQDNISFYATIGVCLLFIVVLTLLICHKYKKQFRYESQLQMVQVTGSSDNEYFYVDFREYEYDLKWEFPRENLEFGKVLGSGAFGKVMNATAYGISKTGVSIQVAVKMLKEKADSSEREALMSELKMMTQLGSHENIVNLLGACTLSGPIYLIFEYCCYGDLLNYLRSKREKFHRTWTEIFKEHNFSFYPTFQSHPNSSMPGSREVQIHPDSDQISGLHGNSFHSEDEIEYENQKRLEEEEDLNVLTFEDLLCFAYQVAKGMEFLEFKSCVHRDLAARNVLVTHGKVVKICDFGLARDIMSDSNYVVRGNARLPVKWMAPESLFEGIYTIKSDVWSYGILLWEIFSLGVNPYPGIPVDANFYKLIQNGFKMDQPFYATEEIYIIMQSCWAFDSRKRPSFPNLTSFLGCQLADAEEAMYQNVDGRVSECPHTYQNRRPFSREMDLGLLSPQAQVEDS
Sequence of TGF-beta receptor type-2 (Homo sapiens) (P37173 whole entry, the tested form may be a part): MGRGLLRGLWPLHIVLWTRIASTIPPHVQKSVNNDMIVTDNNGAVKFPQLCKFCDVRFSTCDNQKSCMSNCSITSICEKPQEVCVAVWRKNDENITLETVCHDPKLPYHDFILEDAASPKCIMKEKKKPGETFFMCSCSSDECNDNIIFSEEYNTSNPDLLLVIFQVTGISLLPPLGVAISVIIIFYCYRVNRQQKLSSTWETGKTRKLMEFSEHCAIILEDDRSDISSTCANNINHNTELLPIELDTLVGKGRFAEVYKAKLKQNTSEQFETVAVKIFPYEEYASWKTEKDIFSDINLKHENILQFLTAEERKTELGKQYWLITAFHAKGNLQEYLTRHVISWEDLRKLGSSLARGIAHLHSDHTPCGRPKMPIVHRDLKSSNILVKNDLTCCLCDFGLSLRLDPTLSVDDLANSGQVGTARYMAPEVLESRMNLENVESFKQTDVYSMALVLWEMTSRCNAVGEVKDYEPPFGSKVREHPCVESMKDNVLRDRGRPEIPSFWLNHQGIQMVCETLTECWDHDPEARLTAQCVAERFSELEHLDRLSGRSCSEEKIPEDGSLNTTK

On to `COCCN[C@H]1CC[C@H](Nc2cc(-c3csc(NCC4(C#N)CCOCC4)n3)c(Cl)cn2)CC1`, for which the GI50 in [1] stood at 1.1 nM; in test [19] it was 2 nM. For the same compound, the Activity in test [2] amounted to 94%; in [3] it was 100%; in test [4], 90%; in [5], 32%; in test [6], 100%; in test [7], 100%. The Activity in test [8] stood at 92%; in test [9], 0.35%; in test [10] it was 97%; in test [11] it was 98%; in test [12], 69%; in test [13], 94%. For the same compound, the Activity is 92% in [14]; 100% in [15]; 91% in test [16]; 72% in test [17]; 100% in test [18]; 99% in test [20].

By GI50 is commonly meant the concentration that inhibits growth by half. Read a high GI50 as lower sensitivity of the cells.
